In ChEMBL document CHEMBL1275408, “A chemical genomic screen in Saccharomyces cerevisiae reveals a role for diphthamidation of translation elongation factor 2 in inhibition of protein synthesis by sordarin” (2008):
Active and inactive are the calls of the source. No cut-off for these calls is given here.

Legend:
[1] = tested on: Saccharomyces cerevisiae; experiment: Antifungal activity against Saccharomyces cerevisiae BY4741 harboring GGC1 YDL198C mutant gene by spectrophotometry; type: functional
Method in brief: (§1)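 Screen of BY4741 KanMX4 deletion strains pre-grown 3 days at 28°C in YPD with G418 (150 mg/liter), then pinned into liquid SC containing GM193663. The sensitivity screen used 2 ng/ml; the resistance screen used 62.5 ng/ml, with validation at 62.5, 125 and 500 ng/ml. OD595 was read every 24 h over 5 days at 28°C. Growth was scored relative to wild type and to drug-free controls. Retests were at least in duplicate.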

[2] = tested on: Saccharomyces cerevisiae; experiment: Antifungal activity against Saccharomyces cerevisiae BY4741 harboring MIP1 YOR330C mutant gene by spectrophotometry; type: functional; method in brief: as §1
[3] = tested on: Saccharomyces cerevisiae; experiment: Antifungal activity against Saccharomyces cerevisiae BY4741 harboring YDL063C mutation in unknown gene by spectrophotometry; type: functional
Method in brief: (§2)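 Haploid MATa BY4741 KanMX4 deletion strains pinned from frozen stocks into YPD + G418 (150 mg/liter), grown 3 days at 28°C to confluence, then pin-replicated into SC liquid with no drug or sordarin derivative GM193663 (2 ng/ml sensitivity; 62.5 ng/ml resistance). 28°C, OD595 read every 24 h for 5 days; growth scored relative to wild type on same plate and to untreated mutant.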

[4] = tested on: Saccharomyces cerevisiae; experiment: Antifungal activity against Saccharomyces cerevisiae BY4741 harboring DPH5 YLR172C mutant gene by spectrophotometry; type: functional; method in brief: as §1
[5] = tested on: Saccharomyces cerevisiae; experiment: Antifungal activity against Saccharomyces cerevisiae BY4741 harboring RSM19 YNR037C mutant gene by spectrophotometry; type: functional; method in brief: as §2
[6] = tested on: Saccharomyces cerevisiae; experiment: Antifungal activity against Saccharomyces cerevisiae BY4741 harboring PUF3 YLL013C mutant gene by spectrophotometry; type: functional; method in brief: as §2
[7] = tested on: Saccharomyces cerevisiae; experiment: Antifungal activity against Saccharomyces cerevisiae BY4741 harboring BAP2 YBR068C mutant gene by spectrophotometry; type: functional; method in brief: as §1
[8] = tested on: Saccharomyces cerevisiae; experiment: Antifungal activity against Saccharomyces cerevisiae BY4741 harboring SER1 YOR184W mutant gene by spectrophotometry; type: functional; method in brief: as §2
[9] = tested on: Saccharomyces cerevisiae; experiment: Antifungal activity against Saccharomyces cerevisiae BY4741 harboring CTF3 YLR381W mutant gene by spectrophotometry; type: functional; method in brief: as §1
[10] = tested on: Saccharomyces cerevisiae; experiment: Antifungal activity against Saccharomyces cerevisiae BY4741 harboring YBR141C mutation in unknown gene by spectrophotometry; type: functional; method in brief: as §2
[11] = tested on: Saccharomyces cerevisiae; experiment: Antifungal activity against Saccharomyces cerevisiae BY4741 harboring MUP3 YHL036W mutant gene by spectrophotometry; type: functional; method in brief: as §2
[12] = tested on: Saccharomyces cerevisiae; experiment: Antifungal activity against Saccharomyces cerevisiae BY4741 harboring FMP35 YIL157C mutant gene by spectrophotometry; type: functional; method in brief: as §1
[13] = tested on: Saccharomyces cerevisiae; experiment: Antifungal activity against Saccharomyces cerevisiae BY4741 harboring YKL098W mutation in unknown gene by spectrophotometry; type: functional
Method in brief: (§3)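 Deletion strains from the nonessential haploid MATa BY4741 collection (KanMX4 replacement) were grown in YPD with G418 at 28°C for 3 days, then pinned into liquid SC with or without sordarin derivative GM193663 (2 ng/ml for sensitivity, 62.5 ng/ml for resistance). Cultures were kept at 28°C and read at OD595 every 24 h for 5 days. Growth was scored against wild type on the same plate and against the drug-free control. Hits were retested at least in duplicate.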

[14] = tested on: Saccharomyces cerevisiae; experiment: Antifungal activity against Saccharomyces cerevisiae BY4741 harboring IBD2 YNL164C mutant gene by spectrophotometry; type: functional; method in brief: as §1
[15] = tested on: Saccharomyces cerevisiae; experiment: Antifungal activity against Saccharomyces cerevisiae BY4741 harboring CPR6 YLR216C mutant gene by spectrophotometry; type: functional; method in brief: as §1
[16] = tested on: Saccharomyces cerevisiae; experiment: Antifungal activity against Saccharomyces cerevisiae BY4741 harboring PRR2 YDL214C mutant gene by spectrophotometry; type: functional; method in brief: as §2
[17] = tested on: Saccharomyces cerevisiae; experiment: Antifungal activity against Saccharomyces cerevisiae BY4741 harboring RPL21A YBR191W mutant gene by spectrophotometry; type: functional; method in brief: as §2
[18] = tested on: Saccharomyces cerevisiae; experiment: Antifungal activity against Saccharomyces cerevisiae BY4741 harboring STE1 YDR410C mutant gene by spectrophotometry; type: functional; method in brief: as §2
[19] = tested on: Saccharomyces cerevisiae; experiment: Antifungal activity against Saccharomyces cerevisiae BY4741 harboring RPS11A YDR025W mutant gene by spectrophotometry; type: functional; method in brief: as §2
[20] = tested on: Saccharomyces cerevisiae; experiment: Antifungal activity against Saccharomyces cerevisiae BY4741 harboring RPL1B YGL135W mutant gene by spectrophotometry; type: functional; method in brief: as §2
[21] = tested on: Saccharomyces cerevisiae; experiment: Antifungal activity against Saccharomyces cerevisiae BY4741 harboring ARO3 YDR035W mutant gene by spectrophotometry; type: functional; method in brief: as §1
[22] = tested on: Saccharomyces cerevisiae; experiment: Antifungal activity against Saccharomyces cerevisiae BY4741 harboring QRI7 YDL104C mutant gene by spectrophotometry; type: functional; method in brief: as §2
[23] = tested on: Saccharomyces cerevisiae; experiment: Antifungal activity against Saccharomyces cerevisiae BY4741 harboring RPS18A YDR450W mutant gene by spectrophotometry; type: functional; method in brief: as §2
[24] = tested on: Saccharomyces cerevisiae; experiment: Antifungal activity against Saccharomyces cerevisiae BY4741 harboring FUN12 YAL035W mutant gene by spectrophotometry; type: functional; method in brief: as §1
[25] = tested on: Saccharomyces cerevisiae; experiment: Antifungal activity against Saccharomyces cerevisiae BY4741 harboring DPH1 YIL103W mutant gene by spectrophotometry; type: functional; method in brief: as §1
[26] = tested on: Saccharomyces cerevisiae; experiment: Antifungal activity against Saccharomyces cerevisiae BY4741 harboring MOH1 YBL049W mutant gene by spectrophotometry; type: functional; method in brief: as §1
[27] = tested on: Saccharomyces cerevisiae; experiment: Antifungal activity against Saccharomyces cerevisiae BY4741 harboring YGR228W mutation in unknown gene by spectrophotometry; type: functional; method in brief: as §3
[28] = tested on: Saccharomyces cerevisiae; experiment: Antifungal activity against Saccharomyces cerevisiae BY4741 harboring YCL042W mutation by spectrophotometry; type: functional; method in brief: as §2
[29] = tested on: Saccharomyces cerevisiae; experiment: Antifungal activity against Saccharomyces cerevisiae BY4741 harboring AFG3 YER017C mutant gene assessed as reduction in fungal growth at 2 ng/ml by spectrophotometry; type: functional, organism-based
Method in brief: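 Haploid BY4741 KanMX4 deletion strains pre-grown in YPD with G418 (150 mg/liter) for 3 days at 28°C. They were then pin-replicated into liquid SC with sordarin derivative GM193663 at 2 ng/ml, or without drug. Plates were incubated at 28°C and OD595 read every 24 h for 5 days. Growth was scored against wild type on the same plate and against the drug-free mutant. Hits were retested at least in duplicate.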

[30] = tested on: Saccharomyces cerevisiae; experiment: Antifungal activity against Saccharomyces cerevisiae BY4741 harboring deletion mutation in dph2 gene at 300 to 500 ng/ml after 24 hrs by liquid growth assay; type: functional
[31] = tested on: Saccharomyces cerevisiae; experiment: Antifungal activity against Saccharomyces cerevisiae BY4741 harboring AMS1 YGL156W mutant gene by spectrophotometry; type: functional; method in brief: as §1
[32] = tested on: Saccharomyces cerevisiae; experiment: Antifungal activity against Saccharomyces cerevisiae BY4741 harboring YMR141C mutation in unknown gene by spectrophotometry; type: functional; method in brief: as §3
[33] = tested on: Saccharomyces cerevisiae; experiment: Antifungal activity against Saccharomyces cerevisiae BY4741 harboring SHU2 YDR078C mutant gene by spectrophotometry; type: functional; method in brief: as §2
[34] = tested on: Saccharomyces cerevisiae; experiment: Antifungal activity against Saccharomyces cerevisiae BY4741 harboring NAT3 YPR131C mutant gene by spectrophotometry; type: functional; method in brief: as §2
[35] = tested on: Saccharomyces cerevisiae; experiment: Antifungal activity against Saccharomyces cerevisiae BY4741 harboring HMI1 YOL095C mutant gene by spectrophotometry; type: functional; method in brief: as §1
[36] = tested on: Saccharomyces cerevisiae; experiment: Antifungal activity against Saccharomyces cerevisiae BY4741 harboring MRPL36 YBR122C mutant gene by spectrophotometry; type: functional; method in brief: as §2
[37] = tested on: Saccharomyces cerevisiae; experiment: Antifungal activity against Saccharomyces cerevisiae BY4741 harboring deletion mutation in dph1 gene at 100 ng/ml by plate assay; type: functional, organism-based
Method in brief: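 Spot test on solid SC glucose plates with or without 100 ng/ml sordarin. Drops of 10^5 cells plus 10-fold serial dilutions of each dph deletion strain were spotted alongside the parental strain. Plates were incubated at 28°C for 6 days and imaged every 24 h.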

Compound: CO[C@H]1[C@@H](O)[C@H](O)[C@H](OC[C@@]23C[C@@H]4[C@H](C)CC[C@H]4[C@@]4(C=O)CC2C=C(C(C)C)[C@@]34C(=O)O)O[C@@H]1C [SORDARIN]
- MIC [1]: > 0.5 µg/mL
- MIC [2]: > 0.5 µg/mL
- MIC [3]: > 0.125 µg/mL
- MIC [4]: > 0.5 µg/mL
- MIC [5]: > 0.5 µg/mL
- MIC [6]: > 0.5 µg/mL
- MIC [7]: > 0.125 µg/mL
- MIC [8]: > 0.5 µg/mL
- MIC [9]: > 0.125 µg/mL
- MIC [10]: > 0.5 µg/mL
- MIC [11]: > 0.5 µg/mL
- MIC [12]: > 0.5 µg/mL
- MIC [13]: > 0.5 µg/mL
- MIC [14]: > 0.5 µg/mL
- MIC [15]: > 0.125 µg/mL
- MIC [16]: > 0.5 µg/mL
- MIC [17]: > 0.125 µg/mL
- MIC [18]: > 0.125 µg/mL
- MIC [19]: > 0.0625 µg/mL
- MIC [20]: > 0.5 µg/mL
- MIC [21]: > 0.5 µg/mL
- MIC [22]: > 0.125 µg/mL
- MIC [23]: > 0.0625 µg/mL
- MIC [24]: > 0.125 µg/mL
- MIC [25]: > 0.5 µg/mL
- MIC [26]: > 0.5 µg/mL
- MIC [27]: > 0.5 µg/mL
- MIC [28]: > 0.125 µg/mL
- Activity [29]: Active
- Activity [30]: 50%
- MIC [31]: > 0.125 µg/mL
- MIC [32]: > 0.5 µg/mL
- MIC [33]: > 0.5 µg/mL
- MIC [34]: > 0.0625 µg/mL
- MIC [35]: > 0.125 µg/mL
- MIC [36]: > 0.5 µg/mL
- MIC [37]: inactive
